Columns and labels:
Type in all cases: functional
HOP-62 = experiment: Growth inhibition of human HOP62 cells at 10 uM after 48 hrs; details: HOP-62, 48 h, read-out: GI
In short: (§1)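 Single-dose primary screen in the NCI 60 human tumour cell line panel, run at the NCI facility. The panel covers nine subpanels: leukaemia, non-small cell lung, colon, CNS, melanoma, ovarian, renal, prostate and breast. Read-out was percent growth of treated cells, shown as a mean graph and reported as percent growth inhibition.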

Cancer cell lines [1] = experiment: Ratio of 5-FU LC50 to compound LC50 for human breast cancer cells
In short: (§2)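 Compounds passing the NCI single-dose primary screen were retested across the 60 human tumour cell lines (nine subpanels) over a 5-log dose range. GI50, TGI and LC50 were recorded for each cell line, with 5-fluorouracil run as the reference drug. Subpanel values for compound and 5-FU were then compared.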

Cancer cell lines [2] = experiment: Ratio of 5-FU LC50 to compound LC50 for human ovarian cancer cells; in short: as §2
Cancer cell lines [3] = experiment: Ratio of 5-FU LC50 to compound LC50 for human CNS cancer cells; in short: as §2
Melanoma cell [4] = experiment: Ratio of 5-FU LC50 to compound LC50 for human melanoma cells; in short: as §2
Cancer cell lines [5] = experiment: Ratio of 5-FU LC50 to compound LC50 for human colon cancer cells; in short: as §2
Cancer cell lines [6] = experiment: Ratio of 5-FU TGI to compound TGI for human prostate cancer cells
Cancer cell lines [7] = experiment: Ratio of 5-FU TGI to compound TGI for human renal cancer cells
Cancer cell lines [8] = experiment: Ratio of 5-FU TGI to compound TGI for human CNS cancer cells
Melanoma cell [9] = experiment: Ratio of 5-FU TGI to compound TGI for human melanoma cells
Leukemia cell [10] = experiment: Ratio of 5-FU TGI to compound TGI for human leukemia cells
Cancer cell lines [11] = experiment: Ratio of 5-FU GI50 to compound GI50 for human breast cancer cells; in short: as §2
Cancer cell lines [12] = experiment: Ratio of 5-FU GI50 to compound GI50 for human prostate cancer cells; in short: as §2
Cancer cell lines [13] = experiment: Ratio of 5-FU GI50 to compound GI50 for human ovarian cancer cells; in short: as §2
Melanoma cell [14] = experiment: Ratio of 5-FU GI50 to compound GI50 for human melanoma cells; in short: as §2
Cancer cell lines [15] = experiment: Ratio of 5-FU GI50 to compound GI50 for human CNS cancer cells; in short: as §2
Cancer cell lines [16] = experiment: Ratio of 5-FU GI50 to compound GI50 for human non-small cell lung cancer cells; in short: as §2
Leukemia cell [17] = experiment: Ratio of 5-FU GI50 to compound GI50 for human leukemia cells; in short: as §2
[18] = Cytotoxicity against human breast cancer cells at 10 uM after 48 hrs; details: Cancer cell lines; in short: as §1
[19] = Cytotoxicity against human renal cancer cells at 10 uM after 48 hrs; details: Cancer cell lines
[20] = Cytotoxicity against human melanoma cells at 10 uM after 48 hrs; details: Melanoma cell; for CC50: read-out: LC50 (the source's name); in short: as §1
[21] = Cytotoxicity against human CNS cancer cells at 10 uM after 48 hrs; details: Cancer cell lines; for CC50: read-out: LC50 (the source's name)
[22] = Cytotoxicity against human colon cancer cells at 10 uM after 48 hrs; details: Cancer cell lines; for CC50: read-out: LC50 (the source's name); in short: as §1
[23] = Cytotoxicity against human leukemia cells at 10 uM after 48 hrs; details: Leukemia cell
[24] = Cytotoxicity against human non-small cell lung cancer cells at 10 uM after 48 hrs; details: Cancer cell lines; for CC50: read-out: LC50 (the source's name); in short: as §1
A498 = experiment: Growth inhibition of human A498 cells at 10 uM after 48 hrs; details: A498, 48 h, read-out: GI; in short: as §1
MDA-MB-435 = experiment: Growth inhibition of human MDA-MB-435 cells at 10 uM after 48 hrs; details: MDA-MB-435, 48 h, read-out: GI; in short: as §1
Malme-3M = experiment: Growth inhibition of human MALME-3M cells at 10 uM after 48 hrs; details: read-out: GI; in short: as §1
U-251 = experiment: Growth inhibition of human U251 cells at 10 uM after 48 hrs; details: U-251, 48 h, read-out: GI
In short: (§3)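 NCI 60-cell-line disease-oriented human tumor panel, single-dose primary screen at 10 µM. Data given as mean-graph percent growth of treated cells, reported as percent growth inhibition (GI %).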

HCT-15 = experiment: Growth inhibition of human HCT15 cells at 10 uM after 48 hrs; details: HCT-15, 48 h, read-out: GI; in short: as §1
COLO 205 = experiment: Growth inhibition of human COLO205 cells at 10 uM after 48 hrs; details: COLO 205, 48 h, read-out: GI; in short: as §1
NCI-H522 = experiment: Growth inhibition of human NCI-H522 cells at 10 uM after 48 hrs; details: NCI-H522, 48 h, read-out: GI; in short: as §1
[25] = Growth inhibition of human HOP92 cells at 10 uM after 48 hrs; details: HOP-92, 48 h, read-out: GI; in short: as §1
A549 = experiment: Growth inhibition of human A549 cells at 10 uM after 48 hrs; details: A549, 48 h, read-out: GI; in short: as §1
BT-549 = experiment: Growth inhibition of human BT549 cells at 10 uM after 48 hrs; details: BT-549, 48 h, read-out: GI; in short: as §1
ACHN = experiment: Growth inhibition of human ACHN cells at 10 uM after 48 hrs; details: read-out: GI; in short: as §1
UACC-62 = experiment: Growth inhibition of human UACC62 cells at 10 uM after 48 hrs; details: UACC-62, 48 h, read-out: GI; in short: as §3
[26] = Growth inhibition of human UACC257 cells at 10 uM after 48 hrs; details: UACC-257, 48 h, read-out: GI; in short: as §3
SK-MEL-5 = experiment: Growth inhibition of human SK-MEL-5 cells at 10 uM after 48 hrs; details: SK-MEL-5, 48 h, read-out: GI; in short: as §3
M14 = experiment: Growth inhibition of human M14 cells at 10 uM after 48 hrs; details: M14, 48 h, read-out: GI; in short: as §1
LOX IMVI = experiment: Growth inhibition of human LOXIMVI cells at 10 uM after 48 hrs; details: read-out: GI; in short: as §1
SF-295 = experiment: Growth inhibition of human SF295 cells at 10 uM after 48 hrs; details: SF-295, 48 h, read-out: GI; in short: as §3
HCT-116 = experiment: Growth inhibition of human HCT116 cells at 10 uM after 48 hrs; details: HCT-116, 48 h, read-out: GI; in short: as §1
NCI-H460 = experiment: Growth inhibition of human NCI-H460 cells at 10 uM after 48 hrs; details: NCI-H460, 48 h, read-out: GI; in short: as §1
RPMI-8226 = experiment: Growth inhibition of human RPMI8226 cells at 10 uM after 48 hrs; details: RPMI-8226, 48 h, read-out: GI; in short: as §1
MDA-MB-468 = experiment: Growth inhibition of human MDA-MB-468 cells at 10 uM after 48 hrs; details: MDA-MB-468, 48 h, read-out: GI; in short: as §1

Structure (SMILES): COc1cc(/C=C2\CCCc3c2nc(N)nc3-c2cc(OC)c(OC)c(OC)c2)cc(OC)c1OC
- inhibition of growth at 10 µM (HOP-62): 82.2%
- RatioLC50 (Cancer cell lines [1]): 15
- RatioLC50 (Cancer cell lines [2]): 15
- RatioLC50 (Cancer cell lines [3]): 15
- RatioLC50 (Melanoma cell [4]): 15
- RatioLC50 (Cancer cell lines [5]): 15
- Ratio (Cancer cell lines [6]): 15
- Ratio (Cancer cell lines [7]): 15
- Ratio (Cancer cell lines [8]): 15
- Ratio (Melanoma cell [9]): 15
- Ratio (Leukemia cell [10]): 15
- RatioGI50 (Cancer cell lines [11]): 15
- RatioGI50 (Cancer cell lines [12]): 15
- RatioGI50 (Cancer cell lines [13]): 15
- RatioGI50 (Melanoma cell [14]): 15
- RatioGI50 (Cancer cell lines [15]): 15
- RatioGI50 (Cancer cell lines [16]): 15
- RatioGI50 (Leukemia cell [17]): 15
- GI50 [18]: 2 µM
- LC50 (concentration killing 50% of cells) [18]: > 100 µM
- TGI [18]: 69.2 µM
- CC50 [19]: > 100 µM
- GI50 [19]: 1.8 µM
- TGI [19]: 20.8 µM
- GI50 [20]: 1.3 µM
- TGI [20]: 20 µM
- CC50 [20]: > 100 µM
- GI50 [21]: 3.3 µM
- TGI [21]: > 100 µM
- CC50 [21]: > 100 µM
- GI50 [22]: 1.1 µM
- TGI [22]: 2.6 µM
- CC50 [22]: 68.3 µM
- GI50 [23]: 1.3 µM
- LC50 [23]: > 100 µM
- TGI [23]: 36.5 µM
- GI50 [24]: 1.7 µM
- TGI [24]: 42.5 µM
- CC50 [24]: > 100 µM
- inhibition of growth at 10 µM (A498): 99.5%

Structure (SMILES): COc1cc(/C=C2\CCCc3c2nc(C)nc3-c2cc(OC)c(OC)c(OC)c2)cc(OC)c1OC
- inhibition of growth at 10 µM (MDA-MB-435): 94.8%
- inhibition of growth at 10 µM (Malme-3M): 69.8%
- inhibition of growth at 10 µM (U-251): 90.2%
- inhibition of growth at 10 µM (HCT-15): 95.8%
- inhibition of growth at 10 µM (COLO 205): 80.9%
- inhibition of growth at 10 µM (NCI-H522): 48.2%
- inhibition of growth at 10 µM [25]: < 30%
- inhibition of growth at 10 µM (HOP-62): 78%
- inhibition of growth at 10 µM (A549): 83.8%
- RatioLC50 (Cancer cell lines [1]): 15
- RatioLC50 (Cancer cell lines [2]): 15
- RatioLC50 (Cancer cell lines [3]): 15
- RatioLC50 (Melanoma cell [4]): 15
- RatioLC50 (Cancer cell lines [5]): 15
- Ratio (Cancer cell lines [6]): 15
- Ratio (Cancer cell lines [7]): 15
- Ratio (Cancer cell lines [8]): 15
- Ratio (Melanoma cell [9]): 15
- Ratio (Leukemia cell [10]): 15
- RatioGI50 (Cancer cell lines [11]): 15
- RatioGI50 (Cancer cell lines [12]): 15
- RatioGI50 (Cancer cell lines [13]): 15
- RatioGI50 (Melanoma cell [14]): 15
- RatioGI50 (Cancer cell lines [15]): 15
- RatioGI50 (Cancer cell lines [16]): 15
- RatioGI50 (Leukemia cell [17]): 15
- GI50 [18]: 2.6 µM
- LC50 (concentration killing 50% of cells) [18]: > 100 µM
- TGI [18]: 80.8 µM
- CC50 [19]: > 100 µM
- GI50 [19]: 2.2 µM
- TGI [19]: 42 µM
- GI50 [20]: 1.4 µM
- TGI [20]: 3.1 µM
- CC50 [20]: > 100 µM
- GI50 [21]: 34.5 µM
- TGI [21]: > 100 µM
- CC50 [21]: > 100 µM
- GI50 [22]: 0.9 µM
- TGI [22]: 67.3 µM
- CC50 [22]: 76.2 µM
- GI50 [23]: 1.1 µM
- LC50 [23]: > 100 µM
- TGI [23]: 62.5 µM
- GI50 [24]: 2.7 µM
- TGI [24]: > 100 µM
- CC50 [24]: > 100 µM
- inhibition of growth at 10 µM (BT-549): 97.1%
- inhibition of growth at 10 µM (ACHN): 87.5%
- inhibition of growth at 10 µM (A498): 83.7%
- inhibition of growth at 10 µM (UACC-62): 91%
- inhibition of growth at 10 µM [26]: 56.2%
- inhibition of growth at 10 µM (SK-MEL-5): 80.9%

Structure (SMILES): COc1ccc(/C=C2\CCCC3=C(c4ccc(OC)cc4)Nc4ccccc4N=C32)cc1
- inhibition of growth at 10 µM (MDA-MB-435): 86.2%
- inhibition of growth at 10 µM (M14): < 30%
- inhibition of growth at 10 µM (Malme-3M): < 30%
- inhibition of growth at 10 µM (LOX IMVI): 42.6%
- inhibition of growth at 10 µM (U-251): < 30%
- inhibition of growth at 10 µM (SF-295): < 30%
- inhibition of growth at 10 µM (HCT-15): < 30%
- inhibition of growth at 10 µM (HCT-116): 61.9%
- inhibition of growth at 10 µM (COLO 205): < 30%
- inhibition of growth at 10 µM (NCI-H522): 93.4%
- inhibition of growth at 10 µM (NCI-H460): < 30%
- inhibition of growth at 10 µM [25]: < 30%
- inhibition of growth at 10 µM (HOP-62): < 30%
- inhibition of growth at 10 µM (A549): < 30%
- inhibition of growth at 10 µM (RPMI-8226): 74.3%
- inhibition of growth at 10 µM (MDA-MB-468): 56.4%
- inhibition of growth at 10 µM (BT-549): < 30%
- inhibition of growth at 10 µM (ACHN): < 30%
- inhibition of growth at 10 µM (A498): < 30%
- inhibition of growth at 10 µM (UACC-62): 32%
- inhibition of growth at 10 µM [26]: < 30%
- inhibition of growth at 10 µM (SK-MEL-5): < 30%
